From ChEMBL document CHEMBL1122583, “Structure-activity relationships among DNA gyrase inhibitors. Synthesis and biological evaluation of 1,2-dihydro-4, 4-dimethyl-1-oxo-2-naphthalenecarboxylic acids as 1-carba bioisosteres of oxolinic acid” (1984)
Converted amounts (≈) assume the structure as drawn.

What was measured:
[1] = tested on: Salmonella enterica subsp. enterica serovar Gallinarum; assay: In vitro antifungal activity against Salmonella gallinarum (ATCC 9184); type: functional
[2] = tested on: Klebsiella pneumoniae; assay: In vitro antifungal activity against Klebsiella pneumoniae AD (ATCC 10031); type: functional
[3] = tested on: Candida albicans; assay: In vitro antifungal activity against Candida albicans (ATCC 10231); type: functional
[4] = tested on: Staphylococcus aureus; assay: In vitro antifungal activity against Staphylococcus aureus (ATCC 13709); type: functional
[5] = tested on: Mycolicibacterium smegmatis; assay: In vitro antifungal activity against Mycobacterium smegmatis (ATCC 607); type: functional
[6] = tested on: Escherichia coli; assay: In vitro antifungal activity against Escherichia coli (ATCC 9637); type: functional
[7] = tested on: Nucleic Acid; assay: In vitro DNA gyrase inhibition activity; type: nucleic-acid assay
Procedure, shortened: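 DNA gyrase holoenzyme, purified using a heparin-Sepharose affinity column in place of the DEAE-cellulose step. Supercoiling of relaxed ColE1 plasmid was run on 1% agarose horizontal gels. Relaxed and supercoiled bands were quantified by densitometry of photographic negatives. Because inhibition is noncompetitive, Ki was taken as the concentration giving 50% inhibition of supercoil band formation.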

Row | MIC [1] | MIC [2] | MIC [3] | MIC [4] | MIC [5] | MIC [6] | Ki (concentration giving 50% inhibition of gyrase supercoiling) [7] | SMILES
1 | 500 µg/mL (≈ 1940 µM) | > 500 µg/mL | > 500 µg/mL | 500 µg/mL (≈ 1940 µM) | 500 µg/mL (≈ 1940 µM) | > 500 µg/mL | 300 µg/mL | CC1(C)C=C(C(=O)O)C(=O)c2cc3c(cc21)CCO3
2 | 50 µg/mL (≈ 231 µM) | > 250 µg/mL | > 250 µg/mL | 6.25 µg/mL (≈ 28.9 µM) | 50 µg/mL (≈ 231 µM) | > 250 µg/mL | 2000 µg/mL | CC1(C)C=C(C(=O)O)C(=O)c2ccccc21
3 | 500 µg/mL (≈ 1920 µM) | > 500 µg/mL | > 500 µg/mL | 500 µg/mL (≈ 1920 µM) | 500 µg/mL (≈ 1920 µM) | > 500 µg/mL | 300 µg/mL | CC1(C)C=C(C(=O)O)C(=O)c2cc3c(cc21)OCO3
4 | > 100 µg/mL | > 100 µg/mL | > 100 µg/mL | > 100 µg/mL | > 100 µg/mL | > 100 µg/mL | 300 µg/mL | CC1(C)C=C(C(=O)O)C(=O)c2ccc3c(c21)OCC3
5 | > 100 µg/mL | > 100 µg/mL | > 100 µg/mL | > 100 µg/mL | > 100 µg/mL | > 100 µg/mL | > 1000 µg/mL | COc1cc2c(cc1OC)C(C)(C)C=C(C(=O)O)C2=O

Row | SMILES | MIC [1] | MIC [2] | MIC [3] | MIC [4] | MIC [5] | MIC [6] | Ki (concentration giving 50% inhibition of gyrase supercoiling) [7]
6 | CCn1cc(C(=O)O)c(=O)c2ccc(C)nc21 [NALIDIXIC ACID] | 12.5 µg/mL (≈ 53.8 µM) | 3.13 µg/mL (≈ 13.5 µM) | > 100 µg/mL | 100 µg/mL (≈ 431 µM) | > 100 µg/mL | 12.5 µg/mL (≈ 53.8 µM) | –
7 | CCn1cc(C(=O)O)c(=O)c2cc3c(cc21)OCO3 [OXOLINIC ACID] | 0.78 µg/mL (≈ 2.99 µM) | < 0.1 µg/mL | > 100 µg/mL | 3.13 µg/mL (≈ 12 µM) | 50 µg/mL (≈ 191 µM) | 0.78 µg/mL (≈ 2.99 µM) | –
